Data: article PMC4943881 (Biochemistry, 2015)
Like-named read-outs stand apart in the source and are kept apart here. Where a SMILES comes first, the peptide text is derived from it.

Key:
2P-p38α = details: cited from earlier work
[1] = system: Tyr-185 phosphorylated (pY) ERK2; details: formation of the ternary MBP-bound complex of pY ERK2; cited from earlier work
0P-p38α = details: read-out: binding affinity of ATP; cited from earlier work
[2] = biological target: Elk1F peptide DEF-site peptide (Homo sapiens) (UniProt P19419); details: cited from earlier work
2P-ERK2 (active ERK2) [3] = biological target: T1, 2P-ERK2 (active ERK2) (Rattus norvegicus, UniProt P63086); assay: NMR; format: binding
0P-ERK2 (inactive ERK2) [4] = biological target: T2, 0P-ERK2 (inactive ERK2) (Rattus norvegicus, UniProt P63086); assay: NMR; format: binding
[5] = biological target: 0P-ERK2 mutant that was binding competent only at the DEJL-site; details: full-length Elk1 protein and 0P-ERK2 mutant binding competent only at the DEJL-site; cited from earlier work
0P-ERK2 (inactive ERK2) [6] = biological target: T2, 0P-ERK2 (inactive ERK2); assay: NMR; format: binding; details: estimated, slow/intermediate exchange prevented accurate determination
How it was run: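 Unphosphorylated ERK2 from E. coli BL21(DE3), ILV-methyl-labeled in a protonated background, ~0.26 mM in 50 mM Tris pH 7.4, 150 mM NaCl, 5 mM MgSO4, 0.1 mM EDTA, 5 mM DTT, 99% D2O, 2.5% glycerol. AMP-PNP titrated at 0, 0.1, 0.2, 0.3, 1.0, 2.1, 4.2 mM; 5 h 2D TROSY-HMQC per point, 25 °C, 800 MHz; combined methyl CSP (1H, 0.25×13C).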

2P-ERK2 (active ERK2) [7] = biological target: T1, 2P-ERK2 (active ERK2); assay: NMR; format: binding; details: estimated, slow/intermediate exchange prevented accurate determination

Question: What does the source list for Nc1ncnc2c1ncn2[C@@H]1O[C@H](COP(=O)(O)OP(=O)(O)OP(=O)(O)O)[C@@H](O)[C@H]1O [ATP]?
Answer: increase in the binding affinity of ATP upon phosphorylation (2P-p38α; 2P-p38α versus 0P-p38α): > 30 fold; Kd (2P-p38α; read-out: binding affinity of ATP, 2P-p38α): 430 µM; koff, ATP [1]: 0.5 s⁻¹; Kd (0P-p38α): > 15000 µM

Question: For ERK2 (2P-ERK2) (from UniProt P63086), which Kd [2] is on record?
Answer: 8 µM

Question: For CC(C)C[C@H](NC(=O)[C@H](CO)NC(=O)[C@@H]1CCCN1C(=O)[C@H](CO)NC(=O)[C@H](CC(C)C)NC(=O)[C@@H]1CCCN1C(=O)[C@H](CC(C)C)NC(=O)[C@H](CCC(=O)O)NC(=O)[C@H](CC(C)C)NC(=O)[C@H](CC(=O)O)NC(=O)[C@H](CCCNC(=N)N)NC(=O)[C@@H]1CCCN1C(=O)[C@H](CCCCN)NC(=O)[C@H](CCCNC(=N)N)NC(=O)CNC(=O)[C@H](CCCCN)NC(=O)[C@@H](N)CCC(N)=O)C(=O)O [Elk1D] (H-QKGRKPRDLELPLSPSL-OH), which Kd (2P-ERK2 (active ERK2) [3]) is on record?
Answer: 30 ± 3 µM

Question: And the Kd (0P-ERK2 (inactive ERK2) [4])?
Answer: 10 ± 1 µM

Question: With “full-length Elk1 protein: full-length transcription factor Elk1, a substrate of ERK2” as the molecule, how does the Kd [5] read?
Answer: 5 µM

Question: What does the source list for Nc1ncnc2c1ncn2[C@@H]1O[C@H](COP(=O)(O)OP(=O)(O)NP(=O)(O)O)[C@@H](O)[C@H]1O [AMP-PNP, adenosine 5′-(β,γ-imido)triphosphate]?
Answer: Kd (0P-ERK2 (inactive ERK2) [6]): 200 to 500 µM; Kd (2P-ERK2 (active ERK2) [7]): 200 to 500 µM
